PubChem BioAssay
Inconclusive results are not listed.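 How the source made its calls, unless noted: active means cell viability at or below a set limit in both duplicate runs, the limit being the all-compound median minus 4 SD (cut at about 23% in these data, passing the limit was not always enough); inconclusive means no clear call, values can overlap the other calls; inactive means the rest.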

Columns and labels:
[1] = OD615 S. cerevisiae growth inhibition, permissive medium, pilot counter-assay, permissive growth control for S. cerevisiae lifespan shortening project (AID 705;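 active means growth inhibition above 25% in both replicates, a cutoff set 3 SD above the mean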); settings: OD615, 24 h, at 10 µM, stronger effect = higher value
How it was run: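 System: Engineered DeaD yeast | Buffer or medium: SC raffinose/galactose permissive medium | Doses: 10 µM single dose, 0.25% DMSO | Times: 24 h exposure, 30 °C | Measured by: OD615 turbidity read | Read-out: Yeast growth inhibition indicated by reduced 24 h OD615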

[2] = Restrictive medium S. cerevisiae growth inhibition, OD615, pilot screen of yeast lifespan reduction project, restrictive growth control (AID 706;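 active means growth inhibition above a set limit, 3 SD over mean compound inhibition, in both replicates, cut at about 43% in these data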;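 further: modified DeaD lifespan yeast strain shifted to restrictive glucose medium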); settings: OD615, 48 h, at 10 µM, stronger effect = higher value
How it was run: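 Assay system: engineered S. cerevisiae DeaD strain; Buffer or medium: CSMM-D glucose medium; Dosing: 10 µM compound, 0.25% DMSO; Times: cell pre-growth 4 h, compound exposure 48 h, 30 °C; Detection: absorbance (optical density) measured at 615 nm.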

[3] = viability gain of MRP-1-high H69AR cells under doxorubicin, pilot screen, MRP-1 activator project, CellTiter-Glo, duplicate (AID 807;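 active means viability increase at or above a cutoff of the median across tested compounds plus 3 SD, cut at about 8.5% in these data, passing the limit was not always enough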;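 further: compound pretreatment 18-22 h then 72 h combined with doxorubicin; 0% = doxorubicin alone and 100% = vehicle without doxorubicin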); settings: H69AR viability with doxorubicin, CellTiter-Glo luminescence; at 10 µM; stronger effect = higher value
[4] = growth suppression of beta-catenin knockout HCT116, pilot screen, human colon tumor cells (AID 823); settings: CellTiter-Glo, 60 h, at 10 µM, stronger effect = lower value;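 further: 0% = wells killed by 20 µM Hyamine and 100% = untreated DMSO cell wells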
[5] = growth suppression of PTEN-deleted HCT116, pilot screen, cell-based, HCT116 clonal line, CellTiter-Glo (AID 824;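 active means viability at or below 27.92% in each of two runs, the all-compound median minus 4 SD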;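 further: 0% = 20 µM Hyamine control and 100% = vehicle cell control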); settings: 60 h, at 10 µM, stronger effect = lower value
[6] = inhibitors of the yeast RAM network, pilot screen, dse1pr::URA3 reporter, 5-FOA selection (AID 869;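 active means inhibition over a set limit, the all-compound mean plus 3 SD, in both replicate runs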;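 further: 0% = DMSO wells with no growth and 100% = 10 µM 1-NA-PP1 with full growth; RAM network block rescues cells from 5-FOA so hits raise OD615 growth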); settings: S. cerevisiae dse1pr::URA3 5-FOA growth, OD615, 2 d; at 10 µM; stronger effect = higher value; strain carries analog-sensitive mutant Cbk1 kinase
[7] = RAM signaling pathway blockade in yeast – S. cerevisiae, Pdr1DBD-CYC8 efflux-inhibited sensitized strain, primary screen (AID 1298;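 active means RAM network inhibition above 8.4% in each of two replicates, 3 SD over the compound average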;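 further: 0% = DMSO untreated cells without growth and 100% = 10 µM 1-NA-PP1 full growth; higher means more yeast growth rescued from 5-FOA killing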); settings: S. cerevisiae cbk1-as DSE1-URA3 strain, 5-FOA growth OD615, 2 d; at 50 µM; stronger effect = higher value

CCOCC(=O)NCc1ccc2c(c1)cc(C)n2C
inactive: growth inhibition [1] -13.8% | growth inhibition [2] -14% | viability increase [3] -1.45% | viability [4] 103% | viability [5] 97.3% | inhibition [6] 0.65% | RAM network inhibition [7] 0.21%

CC(C)c1nnc(NC(=O)c2ccc(S(=O)(=O)N3CCOCC3)cc2)s1
inactive: growth inhibition [1] -15% | growth inhibition [2] -24.1% | viability increase [3] -1% | viability [4] 104% | viability [5] 99.3% | inhibition [6] 2.56% | RAM network inhibition [7] 6.74%

CCOc1ccccc1NC(=O)C1CCC(CNc2c(N3CCOCC3)c(=O)c2=O)CC1 (configuration not stated)
inactive: growth inhibition [1] 0.95% | growth inhibition [2] -1.83% | viability increase [3] -0.66% | viability [4] 108% | viability [5] 92.7% | inhibition [6] 1.43% | RAM network inhibition [7] 1.18%

C=CCn1c(C(C)NC(=O)CCC)nc2ccccc21 (configuration not stated)
inactive: growth inhibition [1] 0.415% | growth inhibition [2] 7.8% | viability increase [3] -0.88% | viability [4] 104% | viability [5] 93.9% | inhibition [6] 1.11% | RAM network inhibition [7] -0.02%

COc1ccc(N(CC(=O)Nc2nccs2)S(=O)(=O)c2c(C)nn(C)c2C)cc1
inactive: growth inhibition [1] -18.2% | growth inhibition [2] -6.82% | viability increase [3] -3.77% | viability [4] 93% | viability [5] 87.5% | inhibition [6] 3% | RAM network inhibition [7] 3.8%

O=C(O)c1ccc(-n2cccc2)cc1O
inactive: growth inhibition [1] -2.21% | growth inhibition [2] -13.1% | viability increase [3] -1.52% | viability [4] 96.8% | viability [5] 101% | inhibition [6] 0.285% | RAM network inhibition [7] -0.83%

CCCC(=O)C1C(=O)CC(C)(C)C(c2cc(C)no2)C1=O (configuration not stated)
inactive: growth inhibition [1] -22.4% | growth inhibition [2] -12.9% | viability increase [3] 0.5% | viability [4] 103% | viability [5] 98.7% | inhibition [6] -0.1% | RAM network inhibition [7] -1.09%

CCN(CC)c1ccc(NS(=O)(=O)c2ccc3c(c2)oc(=O)n3C)c(C)c1
inactive: growth inhibition [1] -8.04% | growth inhibition [2] -10.8% | viability increase [3] -2.73% | viability [4] 83.2% | viability [5] 72.6% | inhibition [6] 1.33% | RAM network inhibition [7] -0.57%

CN1CCN(S(=O)(=O)c2ccc3c4c(cccc24)C(=O)N3)CC1
inactive: growth inhibition [1] -11.8% | growth inhibition [2] -4.42% | viability increase [3] -2% | viability [4] 110% | viability [5] 96.4% | inhibition [6] 1.18% | RAM network inhibition [7] 1.28%

CCC(=O)N/C(=N/c1nc(C)cc(C)n1)Nc1cccc(OC)c1
inactive: growth inhibition [1] -5.62% | growth inhibition [2] -19.7% | viability increase [3] -4.53% | viability [4] 41.1% | viability [5] 36.4% | inhibition [6] 2.23% | RAM network inhibition [7] 3.66%

O=c1[nH]c(=S)[nH]nc1Cc1ccccc1
inactive: growth inhibition [1] -10% | growth inhibition [2] 13.4% | viability increase [3] -0.79% | viability [4] 101% | viability [5] 98.2% | inhibition [6] 0.12% | RAM network inhibition [7] 6.46%

NC(=O)c1nc(C2CCCCC2)nc2c1[nH]c(=O)n2-c1ccc(F)cc1
inactive: growth inhibition [1] -13.1% | growth inhibition [2] -17.8% | viability increase [3] -3.71% | viability [4] 87.4% | viability [5] 86% | inhibition [6] 1.69% | RAM network inhibition [7] 5.24%

CCOC(=O)c1ccc(NC(=O)CSc2nc3c(c(=O)n2C)SC(C)C3)cc1 (configuration not stated)
inactive: growth inhibition [1] 1.02% | growth inhibition [2] 7.47% | viability increase [3] -2.01% | viability [4] 72.9% | viability [5] 74.3% | inhibition [6] 0.975% | RAM network inhibition [7] 3.08%

COCC(C)N=Cc1c(O)[nH]c2ccccc12 (configuration not stated)
inactive: growth inhibition [1] 0.585% | growth inhibition [2] 1.21% | viability increase [3] -2.38% | viability [4] 92.1% | viability [5] 97.5% | inhibition [6] 0.82% | RAM network inhibition [7] -1.18%

CCn1cc(C(=O)Nc2ccc3c(c2)OCCO3)c2cc(OC)c(OC)cc2c1=O
inactive: growth inhibition [1] -10% | growth inhibition [2] 2.6% | viability increase [3] -6.05% | viability [4] 101% | viability [5] 88.6% | inhibition [6] 0.915% | RAM network inhibition [7] -1.36%

COC(=O)C1CCN(C(=O)c2ccc(Cl)c(S(=O)(=O)NCc3cccnc3)c2)CC1
inactive: growth inhibition [1] -4.88% | growth inhibition [2] -18.5% | viability increase [3] 0.87% | viability [4] 101% | viability [5] 102% | inhibition [6] 1.32% | RAM network inhibition [7] 2.3%

CCOC(=O)C1=C(O)/C(=C/N(C)C)N=C1C
inactive: growth inhibition [1] 4.34% | growth inhibition [2] 5.5% | viability increase [3] -0.31% | viability [4] 103% | viability [5] 106% | inhibition [6] 3.19% | RAM network inhibition [7] 0.56%

Cc1ccc2c(c1)NCC(C(=O)NC1CCC(C)CC1)O2 (configuration not stated)
inactive: growth inhibition [1] -10.3% | growth inhibition [2] -4.18% | viability increase [3] 1.52% | viability [4] 98.4% | viability [5] 91.4% | inhibition [6] 1% | RAM network inhibition [7] 5.26%

O=C(NC1CCCCC1)c1ccc(Br)o1
inactive: growth inhibition [1] -5.84% | growth inhibition [2] -1.68% | viability increase [3] -1.9% | viability [4] 102% | viability [5] 102% | inhibition [6] 0.915% | RAM network inhibition [7] 3.82%

O=C(O)C1CC=CCC1C(=O)Nc1cccc(Cl)c1Cl (configuration not stated)
inactive: growth inhibition [1] -8.95% | growth inhibition [2] -11.1% | viability increase [3] -1.82% | viability [4] 99.6% | viability [5] 101% | inhibition [6] 3.07% | RAM network inhibition [7] 0.21%

CCOc1ccc(C2N(c3ccc(Cl)cc3)C(=O)C3CCCN32)cc1OC (configuration not stated)
inactive: growth inhibition [1] -2.75% | growth inhibition [2] -6.81% | viability increase [3] -1.98% | viability [4] 98.7% | viability [5] 95.8% | inhibition [6] -0.115% | RAM network inhibition [7] 5.42%

CCOC(=O)c1c(NC(=O)c2cccs2)sc2c1CCCC2
inactive: growth inhibition [1] -6.96% | growth inhibition [2] -21.1% | viability increase [3] -4.82% | viability [4] 101% | viability [5] 83.5% | inhibition [6] 3.56% | RAM network inhibition [7] 8%

Cc1cc(C)c2c(n1)SCC(=O)N2CC(=O)NCCC1=CCCCC1
inactive: growth inhibition [1] -0.205% | growth inhibition [2] 4.58% | viability increase [3] -0.04% | viability [4] 103% | viability [5] 92.9% | inhibition [6] 0.52% | RAM network inhibition [7] 2.59%

O=C(Cn1cnc2c(nnn2-c2ccccc2)c1=O)N1CCC(Cc2ccccc2)CC1
inactive: growth inhibition [1] 7.29% | growth inhibition [2] 9.16% | viability increase [3] -1.56% | viability [4] 91.4% | viability [5] 85.3% | inhibition [6] 2.19% | RAM network inhibition [7] 7.33%

COc1ccc(OC)c(NC(=O)CNC(=O)Cn2ccc3ccccc3c2=O)c1
inactive: growth inhibition [1] -9.38% | growth inhibition [2] 10.5% | viability increase [3] -1.6% | viability [4] 104% | viability [5] 90.5% | inhibition [6] 3.29% | RAM network inhibition [7] -0.05%

Cn1nnnc1SCc1ccc(F)cc1
inactive: growth inhibition [1] -3.69% | growth inhibition [2] -4.48% | viability increase [3] -0.09% | viability [4] 98.1% | viability [5] 108% | inhibition [6] 1.25% | RAM network inhibition [7] 2.61%

O=C1C2CCCN2C(c2cccc(F)c2)N1c1cccc(Cl)c1 (configuration not stated)
inactive: growth inhibition [1] -10.5% | growth inhibition [2] 1.77% | viability increase [3] -0.22% | viability [4] 108% | viability [5] 99% | inhibition [6] 0.56% | RAM network inhibition [7] -0.05%

CN(C)S(=O)(=O)N1CCC(Cc2ccccc2)CC1
inactive: growth inhibition [1] -9.73% | growth inhibition [2] 3.98% | viability increase [3] -0.78% | viability [4] 85.3% | viability [5] 85% | inhibition [6] -0.275% | RAM network inhibition [7] 1.8%

O=C(Cn1cc2c(n1)CCCC2)N1CCOCC1
inactive: growth inhibition [1] -13.2% | growth inhibition [2] -4.99% | viability increase [3] -0.03% | viability [4] 99.4% | viability [5] 108% | inhibition [6] 0.095% | RAM network inhibition [7] 6.94%

O=C(CCSc1ccccc1)NCCSc1ccccn1
inactive: growth inhibition [1] -12.8% | growth inhibition [2] -12% | viability increase [3] -2.49% | viability [4] 96.3% | viability [5] 94.6% | inhibition [6] 2.69% | RAM network inhibition [7] 0.53%

CCOC(=O)c1cnc2nc[nH]n2c1=O
inactive: growth inhibition [1] 1.53% | growth inhibition [2] 11.7% | viability increase [3] 2.64% | viability [4] 104% | viability [5] 103% | inhibition [6] 0.33% | RAM network inhibition [7] -0.24%

O=C(CN1C(=O)c2ccccc2C1=O)Nc1cccc2cccnc12
inactive: growth inhibition [1] -14.6% | growth inhibition [2] -12.1% | viability increase [3] -1.1% | viability [4] 104% | viability [5] 106% | inhibition [6] 0.36% | RAM network inhibition [7] 5.82%

Cc1ccc(-n2ncc3c(NCc4ccco4)ncnc32)c(C)c1
inactive: growth inhibition [1] -3.74% | growth inhibition [2] -9.7% | viability increase [3] -4.75% | viability [4] 97.3% | viability [5] 90.4% | inhibition [6] -0.12% | RAM network inhibition [7] -0.57%

COc1ccc(N2CC(C(=O)NC3CC(C)(C)NC(C)(C)C3)CC2=O)cc1 (configuration not stated)
inactive: growth inhibition [1] -9.42% | growth inhibition [2] -4.41% | viability increase [3] 0.06% | viability [4] 99.8% | viability [5] 104% | inhibition [6] 0.515% | RAM network inhibition [7] 2.14%

CCOC(=O)c1cccc(NC(=O)Cn2cc3c(n2)CCC(C)C3)c1 (configuration not stated)
inactive: growth inhibition [1] 4.72% | growth inhibition [2] 17.6% | viability increase [3] -0.48% | viability [4] 101% | viability [5] 92.3% | inhibition [6] 1.12% | RAM network inhibition [7] 0.81%

c1ccc2c(c1)CCCN2c1nc2ccccc2n2cnnc12
inactive: growth inhibition [1] -6.12% | growth inhibition [2] -9.76% | viability increase [3] -6.44% | viability [4] 91.2% | viability [5] 83.3% | inhibition [6] 1.44% | RAM network inhibition [7] 4.1%
